Reference: ChEMBL document CHEMBL1268949, “3D QSAR study, synthesis, and in vitro evaluation of (+)-5-FBVM as potential PET radioligand for the vesicular acetylcholine transporter (VAChT)” (Bioorg Med Chem, 2010)

Tests used:
[1] = target: T1, Vesicular acetylcholine transporter (Rattus norvegicus, UniProt Q62666); experiment: Displacement of (-)-[3H]vesamicol from rat VAChT expressed in rat PC12 cells after 60 mins; assay type: cell-based, PC-12
T1 sequence (Q62666 whole entry): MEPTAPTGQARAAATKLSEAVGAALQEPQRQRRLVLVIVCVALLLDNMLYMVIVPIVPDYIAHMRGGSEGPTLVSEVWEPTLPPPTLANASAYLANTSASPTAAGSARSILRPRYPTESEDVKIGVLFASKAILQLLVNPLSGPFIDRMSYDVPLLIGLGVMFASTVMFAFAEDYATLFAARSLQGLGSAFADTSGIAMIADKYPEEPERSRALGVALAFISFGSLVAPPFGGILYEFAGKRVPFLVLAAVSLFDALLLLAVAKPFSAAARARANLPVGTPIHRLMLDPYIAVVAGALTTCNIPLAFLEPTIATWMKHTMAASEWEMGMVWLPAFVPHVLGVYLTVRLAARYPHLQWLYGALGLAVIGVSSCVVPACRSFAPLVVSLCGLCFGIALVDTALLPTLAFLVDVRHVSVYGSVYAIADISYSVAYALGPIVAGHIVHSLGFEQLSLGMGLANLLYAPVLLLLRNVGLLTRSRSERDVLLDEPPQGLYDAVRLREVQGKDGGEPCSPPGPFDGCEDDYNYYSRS
How it was run: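 Displacement of (−)-[3H]vesamicol was run on homogenates of PC12 cells stably transfected with rat VAChT. (−)-Vesamicol in excess defined non-specific binding, and bound ligand was collected by filtration on a cell harvester. Triplicates, at least three times; IC50 by computational non-linear regression.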

[2] = target: Sigma non-opioid intracellular receptor 1 (Rattus norvegicus, UniProt Q9R0C9); experiment: Displacement of (-)-[3H]pentazocine from sigma 1 receptor in rat cortical membranes after 120 mins; assay type: cell membranes, Membrane
How it was run: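 Radioligand displacement on rat cortical membrane homogenates with (−)-[3H]pentazocine (1070 GBq/mmol), in 50 mM TRIS–HCl pH 7.4 at room temperature. Each assay was run in triplicate at least three times, and IC50 was estimated by non-linear regression.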

[3] = Displacement of (-)-[3H]DTG from sigma 2 receptor in rat liver membranes after 120 mins; assay type: cell membranes, Membrane
Rattus norvegicus = species: Rattus norvegicus; experiment: Selectivity ratio of Ki for sigma 1 receptor in rat cortical membranes to Ki for rat VAChT; assay type: cell membranes; conditions: Membrane

Sequence of Sigma non-opioid intracellular receptor 1 (Q9R0C9 whole entry): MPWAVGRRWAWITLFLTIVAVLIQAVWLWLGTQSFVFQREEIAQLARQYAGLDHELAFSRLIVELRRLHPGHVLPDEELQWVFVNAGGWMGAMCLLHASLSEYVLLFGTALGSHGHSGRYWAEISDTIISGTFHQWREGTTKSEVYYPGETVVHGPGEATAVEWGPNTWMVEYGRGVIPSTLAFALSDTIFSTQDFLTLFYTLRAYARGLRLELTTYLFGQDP

SMILES	Ki [1] [nM]	Ki [2] [nM]	Ki [3] [nM]	Ratio Ki (Rattus norvegicus)
O[C@H]1Cc2cccc(F)c2C[C@@H]1N1CCC(c2ccccc2)CC1	6.95	38.1	526	5.48
O[C@H]1Cc2cccc(OCCF)c2C[C@@H]1N1CCC(c2ccccc2)CC1	56.9	269		4.7
OC1Cc2cccc(F)c2CC1N1CCC(c2ccccc2)CC1 (racemic)	10.9	13.2	229	1.21
O[C@@H]1Cc2cccc(OCCF)c2C[C@H]1N1CCC(c2ccccc2)CC1	19.6	209		10.7
O[C@@H]1Cc2cccc(I)c2C[C@H]1N1CCC(c2ccccc2)CC1 (racemic)	15.8	266		17
Nc1cccc2c1CC(N1CCC(c3ccccc3)CC1)C(O)C2 (racemic)	40.6	652		16
O[C@@H]1Cc2cccc(F)c2C[C@H]1N1CCC(c2ccccc2)CC1	3.68	3.57	252	0.97
